Laboratory results published in the RNAGym collection of RNA variant scans (doi:10.1126/science.aae0568).
Fewer inactive variants are shown than the library holds.

B1: tRNA (parent)
chain: GUUCCGUUGGCGUAAUGGUAACGCGUCUCCCUCCUAAGGAGAAGACUGCGGGUUCGAGUCCCGUACGGAACG

Variants of: B1
Assay: yeast fitness relative to wild type (ratio to wild type); higher = fitter; tRNA-Arg(CCU), competitive growth, 37 C, YPD
Outline: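 For this measurement, the tRNA-Arg(CCU) gene was varied by chemical synthesis at a 3% per-site mutation rate across 69 sites, and each variant was placed at the native genomic locus in Saccharomyces cerevisiae. The pooled strains went through a 24-hour competition in YPD at 37°C in six parallel replicates, with amplicons from start and end populations read by 100-nucleotide paired-end sequencing. Darwinian fitness relative to wild type followed from the change in each genotype's frequency. Genotypes needed ≥ 100 starting reads, and estimates < 0.5 were set to 0.5.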

G12A G17U C49G C60U G68A and G12A G23C C30G A37U C62U A65U cannot be ordered by yeast fitness: ≤ 0.5 for the first, ≤ 0.5 for the second.

First: G12A C46U
Second: G12A A43C C46U
The yeast fitness of the first is higher: 0.9 for the first, 0.764 for the second.

First: G12A C27G C34A C49A C60G C61U
Second: G12A C33U G41C
The yeast fitness of the first is higher: 0.527 for the first, ≤ 0.5 for the second.

G12A C24G G38A A40C A43C C46U G68C A69U and G12A C24G C33G A36C A37C A42C A65U cannot be ordered by yeast fitness: ≤ 0.5 for the first, ≤ 0.5 for the second.

Going from G12A A14G C30G C46A to G12A G44A G67C, the yeast fitness falls from 0.882 to 0.62.

First: G12A C22G C31G
Second: G12A G50C U64C
The yeast fitness of the first is lower: 0.662 for the first, 0.692 for the second.

G12A C22U C30G C31A G39C A57G and G12A A20U C27A U32C C55U G68A cannot be ordered by yeast fitness: ≤ 0.5 for the first, ≤ 0.5 for the second.

Going from G12A G25A G67A to G12A G51A A65G, the yeast fitness falls from 0.625 to ≤ 0.5.

Going from G12A G23C C61G to G12A C27G A36U, the yeast fitness rises from ≤ 0.5 to 0.599.

First: G12A C49G
Second: G12A C49A
The yeast fitness of the first is higher: 0.943 for the first, 0.67 for the second.

First: G12A A14G A37U
Second: G12A A37U A57C
The yeast fitness of the first is lower: 0.551 for the first, 0.608 for the second.

G12A C22U C24U and G12A C22A A57C U64A cannot be ordered by yeast fitness: ≤ 0.5 for the first, ≤ 0.5 for the second.

G12A A21G C31A A65U A70U and G12A C29U U64A cannot be ordered by yeast fitness: ≤ 0.5 for the first, ≤ 0.5 for the second.

G12A A36C G41C and G12A C24G C29A U47A C62A cannot be ordered by yeast fitness: ≤ 0.5 for the first, ≤ 0.5 for the second.

G12A A15C C31U C62U C66G A70G and G12A U13A A14G A21G C33U C62G cannot be ordered by yeast fitness: ≤ 0.5 for the first, ≤ 0.5 for the second.

Compared with G12A A36G U47G, G12A C29A G68A A69C is lower in yeast fitness: 0.584 for the first, ≤ 0.5 for the second.

G12A C31U A36C G39C C55U A57U and G12A A42G A45G U54A C62A cannot be ordered by yeast fitness: ≤ 0.5 for the first, ≤ 0.5 for the second.

First: G12A A20U C49U U53G A65G
Second: G12A A15U G63A
The yeast fitness of the first is lower: ≤ 0.5 for the first, 0.601 for the second.

Compared with G12A A21C C24A A69C, G12A G18C C27U C55A is lower in yeast fitness: 0.933 for the first, ≤ 0.5 for the second.

G12A A36U G63A and G12A C27A C30G G68U cannot be ordered by yeast fitness: ≤ 0.5 for the first, ≤ 0.5 for the second.

First: G12A A15G C22A
Second: G12A G44C G67A
The yeast fitness of the first is higher: 0.705 for the first, 0.513 for the second.

First: G12A A42G A65U
Second: G12A A42G A65C
The yeast fitness of the first is lower: ≤ 0.5 for the first, 0.6 for the second.

Compared with G12A C24U C29A, G12A U13C A15U is higher in yeast fitness: ≤ 0.5 for the first, 0.507 for the second.

Compared with G12A A15U C22A U26A G58A, G12A A37C C61U is lower in yeast fitness: 0.629 for the first, ≤ 0.5 for the second.

First: G12A G17A A21C C29U
Second: G12A G18C A36C
The yeast fitness of the first is lower: ≤ 0.5 for the first, 0.537 for the second.

Going from G12A A43U A45C A57G C60U G68C to G12A A20C A69U, the yeast fitness rises from ≤ 0.5 to 0.811.

Going from G12A G50A to G12A C30G U47C U54C, the yeast fitness falls from 1.01 to ≤ 0.5.

First: G12A G25A A65G
Second: G12A G25A A65U
The yeast fitness of the first is lower: 0.682 for the first, 0.756 for the second.

First: G12A C29G C34U A36C C61A
Second: G12A C46G A57C
The yeast fitness of the first is higher: 0.553 for the first, ≤ 0.5 for the second.

Going from G12A C27U C30G A42G C55U A57C to G12A A40C, the yeast fitness rises from ≤ 0.5 to 0.792.

Going from G12A A40U to G12A A40G, the yeast fitness falls from 1 to 0.871.

G12A A15G G44C U59A and G12A A40C U64G cannot be ordered by yeast fitness: ≤ 0.5 for the first, ≤ 0.5 for the second.

G12A C46U G51C and G12A C27G U32G G67C cannot be ordered by yeast fitness: ≤ 0.5 for the first, ≤ 0.5 for the second.

G12A C49U G56A C61G and G12A C27G A43G U64G cannot be ordered by yeast fitness: ≤ 0.5 for the first, ≤ 0.5 for the second.

G12A A40G C46A C61U and G12A A43U G48A C61G A70C cannot be ordered by yeast fitness: ≤ 0.5 for the first, ≤ 0.5 for the second.

G12A C31A A42G A57U U59A and G12A A14U A57G C61U cannot be ordered by yeast fitness: ≤ 0.5 for the first, ≤ 0.5 for the second.

G12A A21G C34U and G12A A20U A21U C34G G63C cannot be ordered by yeast fitness: ≤ 0.5 for the first, ≤ 0.5 for the second.

First: G12A A15U G51A A65U
Second: G12A C22G A69U
The yeast fitness of the first is lower: ≤ 0.5 for the first, 0.791 for the second.

Going from G12A G56C to G12A A21U C55U C62G, the yeast fitness falls from 0.764 to ≤ 0.5.

G12A A36U A37C A43G A57U and G12A A36G U47G U54C A65U cannot be ordered by yeast fitness: ≤ 0.5 for the first, ≤ 0.5 for the second.

G12A A40C U59G A65G and G12A C49U G67C A69G cannot be ordered by yeast fitness: ≤ 0.5 for the first, ≤ 0.5 for the second.

G12A U13C C22A U26C U47A U54G and G12A G52A U59C cannot be ordered by yeast fitness: ≤ 0.5 for the first, ≤ 0.5 for the second.

Going from G12A C27G A70C to G12A C33G C46U G50C, the yeast fitness rises from ≤ 0.5 to 0.595.

Going from G12A G25A G56A to G12A C27G, the yeast fitness rises from 0.599 to 0.71.

First: G12A C27A
Second: G12A C27U
The yeast fitness of the first is lower: 0.844 for the first, 0.942 for the second.

G12A U13A A14G G38C and G12A C24G U35A A40U G41A A42C cannot be ordered by yeast fitness: ≤ 0.5 for the first, ≤ 0.5 for the second.

Compared with G12A C30A C55A G67A, G12A A21G is higher in yeast fitness: ≤ 0.5 for the first, 1.04 for the second.

First: G12A A21C
Second: G12A C27G C55A G58A
The yeast fitness of the first is higher: 0.643 for the first, ≤ 0.5 for the second.

Compared with G12A A43C, G12A A43U is higher in yeast fitness: 0.855 for the first, 0.889 for the second.

Going from G12A A43G to G12A C22G A45G C49U U53A C66G, the yeast fitness falls from 0.988 to ≤ 0.5.

First: G12A C31A U32C U53C C60G
Second: G12A C34A A43G
The yeast fitness of the first is lower: ≤ 0.5 for the first, 0.531 for the second.

Compared with G12A C24U U64G, G12A C24U C31G is higher in yeast fitness: ≤ 0.5 for the first, 0.532 for the second.

Compared with G12A C30U U54A, G12A C30U U54C is lower in yeast fitness: 0.52 for the first, ≤ 0.5 for the second.

Going from G12A A14U U54A A57U to G12A G18C, the yeast fitness rises from ≤ 0.5 to 0.591.

First: G12A C24A A36C A70C
Second: G12A A42C G52A
The yeast fitness of the first is lower: ≤ 0.5 for the first, 0.585 for the second.

First: G12A A20G C22U
Second: G12A U13C A15G U64C
The yeast fitness of the first is lower: ≤ 0.5 for the first, 0.738 for the second.

Compared with G12A G25A G48A, G12A C27G A69C is lower in yeast fitness: 0.66 for the first, ≤ 0.5 for the second.

G12A A42G U54A A65C and G12A C31U C55G G67C cannot be ordered by yeast fitness: ≤ 0.5 for the first, ≤ 0.5 for the second.

G12A C27G A40G and G12A A15G A65C A69C cannot be ordered by yeast fitness: ≤ 0.5 for the first, ≤ 0.5 for the second.

First: G12A C22G G52C G58C A65U
Second: G12A C55U C66G
The yeast fitness of the first is lower: 0.53 for the first, 0.569 for the second.

First: G12A G18A A21U G41A
Second: G12A A42U C60G A69G
The yeast fitness of the first is higher: 0.877 for the first, ≤ 0.5 for the second.

G12A A42C C55U and G12A A14U C66A cannot be ordered by yeast fitness: ≤ 0.5 for the first, ≤ 0.5 for the second.

G12A A20U G56C G58C and G12A A14G A20G G63A cannot be ordered by yeast fitness: ≤ 0.5 for the first, ≤ 0.5 for the second.

First: G12A C46U G51C A70U
Second: G12A A36C G41A U53C
The yeast fitness of the first is higher: 0.534 for the first, ≤ 0.5 for the second.

G12A G39C G67A and G12A A20C C62G cannot be ordered by yeast fitness: ≤ 0.5 for the first, ≤ 0.5 for the second.

Going from G12A A20U to G12A C24G C29A C55U C61G A65G G68A, the yeast fitness falls from 0.831 to ≤ 0.5.

First: G12A C27G C55A C66U
Second: G12A A42G A69U
The yeast fitness of the first is lower: ≤ 0.5 for the first, 0.688 for the second.

First: G12A C31G C34A
Second: G12A A65G A69C
The yeast fitness of the first is higher: 0.585 for the first, 0.556 for the second.

First: G12A G44A
Second: G12A G44C
The yeast fitness of the first is higher: 0.935 for the first, 0.727 for the second.

Going from G12A A20U G25C U53A to G12A A14G A36U C46A, the yeast fitness falls from 0.599 to ≤ 0.5.

G12A G23A C49U C60U G67A and G12A C61A A65U cannot be ordered by yeast fitness: ≤ 0.5 for the first, ≤ 0.5 for the second.

First: G12A C49U C62U
Second: G12A C24A A36U C61U G67U
The yeast fitness of the first is lower: 0.68 for the first, 0.69 for the second.

Going from G12A A14C C31U C49G C60A to G12A C24G U26G G39C C49G, the yeast fitness rises from ≤ 0.5 to 0.511.

First: G12A G38A
Second: G12A G38A G56C C62A A65C
The yeast fitness of the first is higher: 0.728 for the first, ≤ 0.5 for the second.

G12A A43U A45C G67C G68U and G12A C24G A36G A65U cannot be ordered by yeast fitness: ≤ 0.5 for the first, ≤ 0.5 for the second.

Going from G12A A65C C66U G67U to G12A A40C A69C, the yeast fitness rises from 0.612 to 0.757.

First: G12A C55A G67A A70G
Second: G12A C46U A65U
The yeast fitness of the first is lower: ≤ 0.5 for the first, 0.998 for the second.

G12A A21C U35G G51A and G12A C49A G51A cannot be ordered by yeast fitness: ≤ 0.5 for the first, ≤ 0.5 for the second.

Going from G12A C49G A69C to G12A A36G U47G A65U, the yeast fitness rises from 0.551 to 0.646.

G12A C29A U35A and G12A G50A C60A cannot be ordered by yeast fitness: ≤ 0.5 for the first, ≤ 0.5 for the second.

First: G12A G18U G39A
Second: G12A C30U
The yeast fitness of the first is lower: ≤ 0.5 for the first, 0.836 for the second.

Compared with G12A C30A, G12A G23C C55G A69C is lower in yeast fitness: 0.915 for the first, 0.561 for the second.

First: G12A C27G A65G G68U
Second: G12A C24G A43C C62U A65G
The yeast fitness of the first is lower: 0.544 for the first, 0.636 for the second.

With G12A A20U C34A C55G C66A the yeast fitness was ≤ 0.5.
